Measured values taken from ChEMBL document CHEMBL1914423, “New imidazo[2,1-b]thiazole derivatives: synthesis, in vitro anticancer evaluation, and in silico studies” (Eur J Med Chem, 2011).

Experiments:
Assay type in all cases: functional
[1] = tested on: MDA-MB-231; assay: Anticancer activity against human MDA-MB-231 cells assessed as cell growth at 10^-5 M after 48 hrs by SRB assay; details: MDA-MB-231, 48 h, read-out: Activity
How it was run: (§1)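 NCI-60 single-dose screen at one concentration. Cells grown in RPMI 1640 with 5% FBS and 2 mM L-glutamine, plated at 5000–40,000 cells/well, and pre-incubated 24 h at 37 °C in 5% CO2 before DMSO-dissolved drug was added. Cells fixed with TCA, SRB-stained, absorbance read at 515 nm. Percent growth calculated against time-zero and untreated control plates.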

[2] = tested on: MOLT-4; assay: Anticancer activity against human MOLT4 cells assessed as cell growth at 10^-5 M after 48 hrs by SRB assay; details: MOLT-4, 48 h, read-out: Activity
[3] = tested on: UO-31; assay: Anticancer activity against human UO31 cells assessed as cell growth at 10^-5 M after 48 hrs by SRB assay; details: UO-31, 48 h, read-out: Activity
How it was run: (§2)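 NCI-60 single-dose screen: cells in RPMI 1640 with 5% FBS and 2 mM L-glutamine, plated at 5000–40,000 cells/well by doubling time, and preincubated 24 h at 37 °C. Compound given at one concentration from DMSO stock. Cells TCA-fixed and SRB-stained, absorbance at 515 nm. Percent growth relative to time-zero and untreated controls; inhibition % = 100 − growth %.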

[4] = tested on: UACC-62; assay: Anticancer activity against human UACC62 cells assessed as cell growth at 10^-5 M after 48 hrs by SRB assay; details: UACC-62, 48 h, read-out: Activity; how it was run: as §2
[5] = tested on: NCI-H460; assay: Anticancer activity against human NCI-H460 cells assessed as cell growth at 10^-5 M after 48 hrs by SRB assay; details: NCI-H460, 48 h, read-out: Activity
[6] = tested on: SK-OV-3; assay: Anticancer activity against human SKOV3 cells assessed as cell growth at 10^-5 M after 48 hrs by SRB assay; details: SK-OV-3, 48 h, read-out: Activity
[7] = tested on: OVCAR-5; assay: Anticancer activity against human OVCAR5 cells assessed as cell growth at 10^-5 M after 48 hrs by SRB assay; details: OVCAR-5, 48 h, read-out: Activity
[8] = tested on: NCI-H322M; assay: Anticancer activity against human NCI-H322M cells assessed as cell growth at 10^-5 M after 48 hrs by SRB assay; details: read-out: Activity
[9] = tested on: EKVX; assay: Anticancer activity against human EKVX cells assessed as cell growth at 10^-5 M after 48 hrs by SRB assay; details: read-out: Activity; how it was run: as §1
[10] = tested on: A498; assay: Anticancer activity against human A498 cells assessed as cell growth at 10^-5 M after 48 hrs by SRB assay; details: A498, 48 h, read-out: Activity; how it was run: as §1
[11] = tested on: OVCAR-4; assay: Anticancer activity against human OVCAR4 cells assessed as cell growth at 10^-5 M after 48 hrs by SRB assay; details: OVCAR-4, 48 h, read-out: Activity
[12] = tested on: SR; assay: Anticancer activity against human SR cells assessed as cell growth at 10^-5 M after 48 hrs by SRB assay; details: read-out: Activity; how it was run: as §2
[13] = tested on: UACC-257; assay: Anticancer activity against human UACC257 cells assessed as cell growth at 10^-5 M after 48 hrs by SRB assay; details: UACC-257, 48 h, read-out: Activity; how it was run: as §2
[14] = tested on: OVCAR-8; assay: Anticancer activity against human OVCAR8 cells assessed as cell growth at 10^-5 M after 48 hrs by SRB assay; details: OVCAR-8, 48 h, read-out: Activity
[15] = tested on: BT-549; assay: Anticancer activity against human BT549 cells assessed as cell growth at 10^-5 M after 48 hrs by SRB assay; details: BT-549, 48 h, read-out: Activity; how it was run: as §1
[16] = tested on: LOX IMVI; assay: Anticancer activity against human LOXIMVI cells assessed as cell growth at 10^-5 M after 48 hrs by SRB assay; details: read-out: Activity; how it was run: as §1
[17] = tested on: NCI-H23; assay: Anticancer activity against human NCI-H23 cells assessed as cell growth at 10^-5 M after 48 hrs by SRB assay; details: NCI-H23, 48 h, read-out: Activity
[18] = tested on: NCI/ADR-RES; assay: Anticancer activity against human NCI/ADR-RES cells assessed as cell growth at 10^-5 M after 48 hrs by SRB assay; details: read-out: Activity
[19] = tested on: SN12C; assay: Anticancer activity against human SN12C cells assessed as cell growth at 10^-5 M after 48 hrs by SRB assay; details: read-out: Activity
[20] = tested on: HOP-92; assay: Anticancer activity against human HOP92 cells assessed as cell growth at 10^-5 M after 48 hrs by SRB assay; details: HOP-92, 48 h, read-out: Activity; how it was run: as §1
[21] = tested on: SF-268; assay: Anticancer activity against human SF268 cells assessed as cell growth at 10^-5 M after 48 hrs by SRB assay; details: SF-268, 48 h, read-out: Activity
[22] = tested on: COLO 205; assay: Anticancer activity against human COLO205 cells assessed as cell growth at 10^-5 M after 48 hrs by SRB assay; details: COLO 205, 48 h, read-out: Activity; how it was run: as §1
[23] = tested on: SW-620; assay: Anticancer activity against human SW620 cells assessed as cell growth at 10^-5 M after 48 hrs by SRB assay; details: SW-620, 48 h, read-out: Activity; how it was run: as §2
[24] = tested on: M14; assay: Anticancer activity against human M14 cells assessed as cell growth at 10^-5 M after 48 hrs by SRB assay; details: M14, 48 h, read-out: Activity; how it was run: as §1
[25] = tested on: SK-MEL-2; assay: Anticancer activity against human SK-MEL-2 cells assessed as cell growth at 10^-5 M after 48 hrs by SRB assay; details: SK-MEL-2, 48 h, read-out: Activity
[26] = tested on: SK-MEL-5; assay: Anticancer activity against human SK-MEL-5 cells assessed as cell growth at 10^-5 M after 48 hrs by SRB assay; details: SK-MEL-5, 48 h, read-out: Activity
[27] = tested on: PC-3; assay: Anticancer activity against human PC3 cells assessed as cell growth at 10^-5 M after 48 hrs by SRB assay; details: PC-3, 48 h, read-out: Activity
[28] = tested on: Malme-3M; assay: Anticancer activity against human MALME-3M cells assessed as cell growth at 10^-5 M after 48 hrs by SRB assay; details: read-out: Activity; how it was run: as §1
[29] = tested on: U-251; assay: Anticancer activity against human U251 cells assessed as cell growth at 10^-5 M after 48 hrs by SRB assay; details: U-251, 48 h, read-out: Activity; how it was run: as §2
[30] = tested on: CCRF-CEM; assay: Anticancer activity against human CCRF-CEM cells assessed as cell growth at 10^-5 M after 48 hrs by SRB assay; details: read-out: Activity; how it was run: as §1
[31] = tested on: HCT-116; assay: Anticancer activity against human HCT116 cells assessed as cell growth at 10^-5 M after 48 hrs by SRB assay; details: HCT-116, 48 h, read-out: Activity; how it was run: as §1
[32] = tested on: HCC 2998; assay: Anticancer activity against human HCC2998 cells assessed as cell growth at 10^-5 M after 48 hrs by SRB assay; details: HCC 2998, 48 h, read-out: Activity; how it was run: as §1
[33] = tested on: HOP-62; assay: Anticancer activity against human HOP62 cells assessed as cell growth at 10^-5 M after 48 hrs by SRB assay; details: HOP-62, 48 h, read-out: Activity; how it was run: as §1

SMILES	growth at 10 µM [1]	growth at 10 µM [2]	growth at 10 µM [3]	growth at 10 µM [4]	growth at 10 µM [5]	growth at 10 µM [6]	growth at 10 µM [7]	growth at 10 µM [8]	growth at 10 µM [9]	growth at 10 µM [10]	growth at 10 µM [11]	growth at 10 µM [12]	growth at 10 µM [13]	growth at 10 µM [14]	growth at 10 µM [15]	growth at 10 µM [16]	growth at 10 µM [17]	growth at 10 µM [18]	growth at 10 µM [19]	growth at 10 µM [20]	other results
O=C(NCCNc1nccc(-c2c(-c3cccc(O)c3)nc3sccn23)n1)Nc1cc(C(F)(F)F)cc(C(F)(F)F)c1	41.4%	60.2%	73.1%	54.4%	51.8%	89.3%	96.5%	87%	52.2%	86%	121%	65.3%	57%	52.8%	87.6%	60.6%	90.9%	87.8%	82.8%	74.4%	growth at 10 µM [21]: 69.4%; growth at 10 µM [22]: 45.1%; growth at 10 µM [23]: 73.5%; growth at 10 µM [24]: 21.4%; growth at 10 µM [25]: 110%; growth at 10 µM [26]: 59.7%; growth at 10 µM [27]: 51.2%; growth at 10 µM [28]: 60.5%; growth at 10 µM [29]: 77%; growth at 10 µM [30]: 39.1%; growth at 10 µM [31]: 66.3%; growth at 10 µM [32]: 65.5%; growth at 10 µM [33]: 118%
COc1cccc(-c2nc3sccn3c2-c2ccnc(NCCNC(=O)c3ccccc3)n2)c1	83.5%	53.4%	53.8%	24.6%	84.9%	88.5%	99.1%	110%	106%	66.3%	109%	79.8%	69.7%	62.5%	85.1%	54.8%	87.3%	70.5%	84.3%	77.8%	growth at 10 µM [21]: 92.7%; growth at 10 µM [22]: 51.8%; growth at 10 µM [23]: 114%; growth at 10 µM [24]: 40.1%; growth at 10 µM [25]: 73.3%; growth at 10 µM [26]: 55.3%; growth at 10 µM [27]: 79.7%; growth at 10 µM [28]: 26.7%; growth at 10 µM [29]: 102%; growth at 10 µM [30]: 52.5%; growth at 10 µM [31]: 81.8%; growth at 10 µM [32]: 114%; growth at 10 µM [33]: 111%
COc1cccc(-c2nc3sccn3c2-c2ccnc(NCCNC(=O)c3ccccc3O)n2)c1	89.4%	59.1%	48.6%	36.8%	92.1%	90%	112%	95.6%	98.9%	89.7%	116%	95%	78.7%	55.2%	81.6%	68.5%	93.4%	54.6%	86%	75.5%	growth at 10 µM [21]: 93.6%; growth at 10 µM [22]: 107%; growth at 10 µM [23]: 119%; growth at 10 µM [24]: 46.9%; growth at 10 µM [25]: 80.7%; growth at 10 µM [26]: 48.6%; growth at 10 µM [27]: 62.8%; growth at 10 µM [28]: 57.5%; growth at 10 µM [29]: 103%; growth at 10 µM [30]: 34.7%; growth at 10 µM [31]: 69.7%; growth at 10 µM [32]: 113%; growth at 10 µM [33]: 114%
COc1cccc(-c2nc3sccn3c2-c2ccnc(NCCNC(=O)c3cccc(C(F)(F)F)c3)n2)c1	77.6%	48%	39.5%	30.1%	74.3%	81.1%	97.8%	102%	76.2%	63.5%	89%	63.2%	78.4%	40.5%	78.1%	54.7%	70.7%	38.4%	65.2%	106%	growth at 10 µM [21]: 71%; growth at 10 µM [22]: 46.1%; growth at 10 µM [23]: 103%; growth at 10 µM [24]: 46.5%; growth at 10 µM [25]: 77%; growth at 10 µM [26]: 48.4%; growth at 10 µM [27]: 55%; growth at 10 µM [28]: 50.8%; growth at 10 µM [29]: 74.5%; growth at 10 µM [30]: 39.3%; growth at 10 µM [31]: 56.9%; growth at 10 µM [32]: 87.1%; growth at 10 µM [33]: 99.5%
